Screening data as filed in PubChem BioAssay.
Diaph act CS – compounds boosting diaphorase resazurin reduction – biochemical, uHTS, resorufin fluorescence, counter-screen for diaphorase-coupled primary assays, primary screen; Diaphorase/resazurin coupled assay, 16 min; hits give high values; 1 = vehicle wells, 0 = NADH-free wells; activation factor at 20 µM; 0.005% of 190,000 active; AID 1229, 2008;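 active = diaphorase activity raised at least twofold by the compound at 20 µM; inactive = activation factor below 2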
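Material: Clostridium kluyveri diaphorase, purified enzyme; Quantity: enzyme 0.07 U/mL final; Medium: HEPES pH 7.4 buffer with MgCl2 and Tween 20; Dosing: single compound dose of 20 µM, 1% DMSO final; Schedule: 16 min reaction at room temperature; Measured by: red resorufin fluorescence at 544/590 nm excitation/emission.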
Lmaj promast – Leishmania major promastigote growth inhibition, primary screen; Leishmania major promastigotes, resazurin fluorescence viability; inhibition, % at 10 µM; 9% of 200,000 active; in the data active = inhibition above about 50%;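 also: promastigotes grown with compound for 44 hours at 28 °C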
PMI act – activators of human PMI, primary screen, biochemical, fluorescence intensity, near-Km mannose 6-phosphate; Mannose-6-phosphate isomerase (Homo sapiens), P34949; purified human PMI, coupled resazurin fluorescence, 20 min; hits give high values; 1 = vehicle control, 0 substrate-free wells; activation factor at 20 µM; 0.005% of 190,000 active; AID 1214, 2008;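 active = activation factor of 2 or more at 20 µM, relative to plate controls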
Target sequence (P34949 whole entry, looked up): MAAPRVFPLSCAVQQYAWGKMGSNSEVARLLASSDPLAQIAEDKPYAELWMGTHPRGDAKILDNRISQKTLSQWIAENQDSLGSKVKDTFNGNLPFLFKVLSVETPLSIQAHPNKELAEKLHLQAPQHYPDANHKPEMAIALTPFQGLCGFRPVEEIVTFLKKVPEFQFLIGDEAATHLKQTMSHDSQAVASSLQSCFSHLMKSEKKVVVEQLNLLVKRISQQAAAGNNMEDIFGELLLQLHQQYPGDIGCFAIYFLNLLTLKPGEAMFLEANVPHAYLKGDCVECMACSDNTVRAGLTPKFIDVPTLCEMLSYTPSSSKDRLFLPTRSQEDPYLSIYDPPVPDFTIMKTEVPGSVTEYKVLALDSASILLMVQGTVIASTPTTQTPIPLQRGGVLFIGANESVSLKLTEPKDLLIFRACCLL
WT yeast gro inh – growth inhibition of WT strain, primary screen, mitochondrial fusion inhibitor project, WT and mutant strains, chemical genetic. mitochondrial fusion phenotypic screen. inhibition, % at 10 µM. 2.1% of 190,000 active. AID 1362, 2008; in the data active = inhibition above about 58%; tested in S. cerevisiae
PMI act hi M6P – human PMI activators, high substrate, primary screen, biochemical, fluorescence intensity, near-saturating mannose 6-phosphate; coupled PMI enzyme assay, resazurin fluorescence, 20 min; hits give high values; 1 = untreated enzyme, 0 = substrate-free blank; activation factor at 20 µM; 0.34% of 190,000 active;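 active = activation factor of 2 or more at 20 µM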
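Test system: human phosphomannose isomerase with PGI, G6PDH, diaphorase coupling enzymes / Doses: 20 µM compound, 1% DMSO / Times: enzyme reaction with compound 20 min at room temperature / Measured by: Diaphorase-driven resazurin-to-resorufin fluorescence, excitation 544, emission 590 nm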
An asterisk follows results filed as active. This is a sample that favours compounds with a hit; in the whole collection about 10% have one here.

CCOC(=O)c1ccc2nc(CCC(=O)N[C@H](C(=O)OC)C(C)C)c(=O)n(CC)c2c1 was read as Diaph act CS 1, Lmaj promast 6, PMI act 1, WT yeast gro inh -4 and PMI act hi M6P 1.
Cc1ccc2nc(N3CCN(c4ccccc4F)CC3)c(C=O)c(=O)n2c1 was read as Diaph act CS 0.5, Lmaj promast -8, PMI act 0.8, WT yeast gro inh 6 and PMI act hi M6P 0.8.
`CCOCCCNS(=O)(=O)c1ccc(NC(=O)c2ccc([N+](=O)[O-])cc2Cl)cc1` gave Diaph act CS 0.9, Lmaj promast 74*, PMI act 1, WT yeast gro inh -10 and PMI act hi M6P 1.
Screening CCc1cccc(CC)c1N1C(=O)c2cc(N3CCOCC3)c([N+](=O)[O-])cc2C1=O returned Diaph act CS 0.8, Lmaj promast 84*, PMI act 0.9, WT yeast gro inh 29 and PMI act hi M6P 0.9.
For COC(=O)c1ccc(CSc2nc3ccccc3c(=O)n2-c2ccccc2)o1 the results were Diaph act CS 0.9, Lmaj promast 19, PMI act 0.9, WT yeast gro inh 28 and PMI act hi M6P 1.
Screening COC(=O)c1scc(C)c1-n1ccc(C(=O)C(=O)N(C)C)c1 returned Diaph act CS 0.9, Lmaj promast -6, PMI act 0.9, WT yeast gro inh -8 and PMI act hi M6P 0.9.
Screening CC(C(=O)NC1CCCc2ccccc21)N1CCN(Cc2ccc3c(c2)OCO3)CC1 (centres undefined) returned Diaph act CS 1, Lmaj promast 86*, PMI act 0.9, WT yeast gro inh 5 and PMI act hi M6P 1.
`O=C(CSc1nc(C2CC2)nc2c1cnn2-c1ccccc1)Nc1c[nH]c(=O)[nH]c1=O` gave Diaph act CS 0.9, Lmaj promast 12, PMI act 0.8, WT yeast gro inh -3 and PMI act hi M6P 0.9.
For CCCN(CC(=O)Nc1ccccc1C)C(=O)CCl the results were Diaph act CS 1.1, Lmaj promast 53*, PMI act 1.4, WT yeast gro inh -19 and PMI act hi M6P 1.2.
`O=C(Cn1c(=O)c(=O)n(Cc2ccccc2)c2ccc(Cl)cc21)Nc1cccc(F)c1` gave Diaph act CS 0.9, Lmaj promast 15, PMI act 0.9, WT yeast gro inh -4 and PMI act hi M6P 1.
Screening CCCCc1c(C)nc2ccc(Br)cc2c1SC(N)N returned Diaph act CS 1, Lmaj promast -2, PMI act 1.7, WT yeast gro inh -18 and PMI act hi M6P 2.2*.
For Cc1ccc2[nH]c3c(N4CCCCCC4)ncnc3c2c1 the results were Diaph act CS 0.9, Lmaj promast 60*, PMI act 1, WT yeast gro inh -1 and PMI act hi M6P 1.
Screening Cc1ccc(S(=O)(=O)N(C)C)cc1-n1c(SCC(=O)Nc2ccccc2)nc2ccccc2c1=O returned Diaph act CS 0.7, Lmaj promast 89*, PMI act 0.7, WT yeast gro inh 6 and PMI act hi M6P 0.8.
Screening Cc1c(Cl)cccc1NC(=S)NCC1COc2ccccc2O1 (centres undefined) returned Diaph act CS 0.9, Lmaj promast 17, PMI act 1, WT yeast gro inh 59* and PMI act hi M6P 1.
`OC(Cn1cncn1)(c1ccccc1)c1ccccc1` gave Diaph act CS 0.8, Lmaj promast -2, PMI act 0.9, WT yeast gro inh -2 and PMI act hi M6P 1.
Screening COc1cccc(-n2c(CN3CCN(c4ccccn4)CC3)nc3ccc([N+](=O)[O-])cc3c2=O)c1 returned Diaph act CS 1, Lmaj promast 16, PMI act 1.1, WT yeast gro inh 11 and PMI act hi M6P 1.
`Cc1nc2ccc(S(=O)(=O)NCC(=O)NC(C)c3ccccc3)cc2s1` (centres undefined) gave Diaph act CS 0.9, Lmaj promast -3, PMI act 0.9, WT yeast gro inh -1 and PMI act hi M6P 0.9.
Screening COC(=O)c1cc(=O)n(Cc2ccc(OC)cc2)c(=NCc2ccc(OC)cc2)s1 returned Diaph act CS 0.9, Lmaj promast 7, PMI act 1, WT yeast gro inh 2 and PMI act hi M6P 1.
